Values joined by “and” are separate entries in the source; they are usually repeats but may differ in a detail not shown here. Identical values can stand only once. Like-named read-outs stand apart in the source and are kept apart here.
Legend:
SCI–FXIa complex = SCI–FXIa complex (Homo sapiens, UniProt P03951); assay: In vitro reversibility of SCI inhibition of FXIa by antidotes, S-2366 hydrolysis; assay type: biochemical; conditions: for restoration potency (EC50) / restoration yield (ΔY) of FXIa activity: FXIa inhibited by 2 μM of SCI, pH 7.4, 37 °C
FXIIa = FXIIa (Homo sapiens, UniProt P00748); assay: Chromogenic substrate hydrolysis assay, FXIIa; assay type: biochemical
Outline: (§1)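 Each purified human protease was tested against varying test compound levels under optimal conditions taken from the literature. A chromogenic substrate was used, except for FXIIIa, which used a fluorescence bisubstrate format. Protease activity versus concentration was fitted by non-linear regression to a logistic equation, giving IC50, efficacy (ΔY) and Hill slope.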

human whole blood [1] = assay: Hemostasis analysis; conditions: ex vivo
Outline: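 Citrated human whole blood was spiked with varying levels of test compound or enoxaparin and recalcified with CaCl2. A cone was lowered into the blood, and tension from platelets attaching within the fibrin meshwork was recorded automatically as platelet contractile force, thrombin generation time and clot elastic modulus.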

human plasma [2] = assay: Activated partial thromboplastin time; assay type: biochemical
Plasmin = Plasmin (Homo sapiens, UniProt P00747); assay: Chromogenic substrate hydrolysis assay, plasmin; assay type: biochemical
Outline: as §1

rFXIa-FLABS2 = rFXIa-FLABS2 (Homo sapiens, UniProt P03951, K547A/R548A/R550A); assay type: biochemical
Plasma Kallikrein = Plasma Kallikrein (Homo sapiens, UniProt P03952); assay: Chromogenic substrate hydrolysis assay, plasma kallikrein; assay type: biochemical
Outline: as §1

rFXIa-FLABS1 = rFXIa-FLABS1 (Homo sapiens, UniProt P03951); assay type: biochemical
FXIIIa = FXIIIa (Homo sapiens, UniProt P00488); assay: Fluorescence-based bisubstrate assay, FXIIIa; assay type: biochemical
Outline: as §1

Thrombin [3] = target: T1, Thrombin (Homo sapiens, UniProt P00734); assay: Thrombin inhibition with sub-optimal chromogenic substrate S-2366; assay type: biochemical
human whole blood [4] = assay: Thromboelastography; conditions: ex vivo
Outline: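 Citrated human whole blood with varying levels of test compound or enoxaparin was recalcified with CaCl2 to start clotting. The cup oscillated through a 4° 45ˋ angle at 0.1 Hz. Reaction time (min), angle (deg), maximum amplitude and shear elastic modulus were recorded automatically.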

DEGR-FXIa [5] = target: T2, DEGR-FXIa (Homo sapiens, UniProt P03951); assay: Acrylamide quenching of dansyl fluorescence of DEGR-FXIa; assay type: binding; conditions: 2 μM SCI; acrylamide 0–800 mM
Outline: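 Dansyl-labelled active-site-blocked human FXIa (DEGR-FXIa) in 20 mM Tris-HCl, pH 7.4, 37 °C. Acrylamide (0–800 mM) was added sequentially with or without a fixed level of test compound. Dansyl emission was recorded with excitation at 345 nm. Data were fitted to linear or quadratic Stern–Volmer equations.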

rFXIa-FLWT = rFXIa-FLWT (Homo sapiens, UniProt P03951); assay: Direct inhibition of recombinant full-length wild type FXIa, S-2366 hydrolysis; assay type: biochemical; conditions: pH 7.4, 37 °C
FXa = FXa (Homo sapiens, UniProt P00742); assay: Chromogenic substrate hydrolysis assay, FXa; assay type: biochemical
Outline: as §1

[6] = test system: HT-29 colorectal cell line; conditions: HT-29, SCI as high as 100 μM; cited from earlier work
FXIa [7] = target: T3, FXIa (Homo sapiens, UniProt P03951); assay: FXIa cleavage of macromolecular substrate FIX to FIXa; assay type: biochemical
FXIa [8] = target: T3, FXIa; assay: Fluorescence titration, intrinsic tryptophan fluorescence of FXIa; assay type: binding
FXIa [9] = target: T3, FXIa; assay: Competition between SCI and UFH, S-2366 hydrolysis assay; assay type: biochemical; conditions: UFH increased from 0 to 150 μM; pH 7.4, 37 °C
Outline: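 Purified full-length human FXIa hydrolysing S-2366 in 20 mM Tris-HCl, pH 7.4, 37 °C, read as initial rate of absorbance rise at 405 nm. Inhibition curves were run with unfractionated heparin at 0, 5, 50 or 150 μM. Fitted to a logistic dose–response equation for IC50, ΔY and Hill slope.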

Thrombin [10] = target: T1, Thrombin; assay: Chromogenic substrate hydrolysis assay, thrombin; assay type: biochemical
Outline: as §1

rat plasma = assay: APTT of rat plasma; assay type: biochemical
[11] = test system: human plasma deficient of antithrombin and heparin cofactor II; assay: Clotting of human plasma deficient of antithrombin or heparin cofactor II; assay type: biochemical; conditions: plasma deficient in antithrombin or heparin cofactor II
Mouse tail bleeding = assay type: in vivo; conditions: IV 35 μg/mouse SCI vs 300 μg enoxaparin
Outline: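 Test compound or enoxaparin comparator was given IV, then the tail was transected. Blood loss (mg) and time to cessation of bleeding were measured, with n = 4–7 per group. Groups were compared by two-tailed t-tests with unequal variance.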

human plasma [12] = assay: Prothrombin time; assay type: biochemical; conditions: even at 150 μM
Outline: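 One-stage recalcification clotting assay of human plasma containing varying levels of test compound. Clotting was started with Thromboplastin-D and CaCl2 at 37 °C and time to clot recorded. Clotting time versus concentration was fitted with a quadratic equation to give the concentration that doubles clotting time.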

DEGR-FXIa [13] = target: T2, DEGR-FXIa; assay: Fluorescence titration, dansyl fluorescence of DEGR-FXIa; assay type: binding; conditions: pH 7.4, 37 °C
FXIa [14] = target: T3, FXIa; assay: Direct inhibition of FXIa, S-2366 chromogenic substrate hydrolysis; assay type: biochemical
Outline: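 Full-length wild-type purified human FXIa hydrolysing chromogenic substrate S-2366 in 20 mM Tris-HCl, pH 7.4, 37 °C, with varying test compound. Activity taken as the initial rate of absorbance increase at 405 nm. A logistic dose–response equation fitted to residual protease activity gave IC50, efficacy (ΔY) and Hill slope.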

[15] = target: human, wild-type, full-length FXIa (Homo sapiens, UniProt P03951); assay: Michaelis-Menten kinetics of S-2366 hydrolysis by FXIa in the presence of SCI; assay type: biochemical; conditions: pH 7.4, 37 °C
Rat tail bleeding = assay type: in vivo
plasma = assay: Plasma clotting times in the presence of added FXI neutralizing antibody; assay type: biochemical; conditions: antibody 9 μg per 300 μL; SCI as high as 100 μM
Outline: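 Plasma APTT was measured by a one-stage recalcification assay at 37 °C, with clotting initiated by CaCl2. Plasma contained FXI-neutralizing antibody at 9 μg per 300 μL, and test compound was varied over a wide concentration range.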

FVIIa/TF = FVIIa/TF (Homo sapiens, UniProt P08709); assay: Chromogenic substrate hydrolysis assay, FVIIa/TF; assay type: biochemical
Outline: as §1

Trypsin = assay: Chromogenic substrate hydrolysis assay, trypsin; assay type: biochemical, human
Outline: as §1

FXIa [16] = target: T3, FXIa; assay: FXIa inhibition with sub-optimal chromogenic substrate Spectrozyme TH; assay type: biochemical
FIXa = FIXa (Homo sapiens, UniProt P00740); assay: Chromogenic substrate hydrolysis assay, FIXa; assay type: biochemical
Outline: as §1

Chymotrypsin = assay: Chromogenic substrate hydrolysis assay, chymotrypsin; assay type: biochemical, human
Outline: as §1

[17] = FeCl3-induced arterial thrombosis model in rats; assay type: in vivo, rat
Outline: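 Female Wistar rats (~250 g), under ketamine/xylazine with isoflurane maintenance. Test compound (250, 500 or 2000 μg/rat) or enoxaparin in PBS was infused into the tail vein. After 5 min, 10% FeCl3-soaked filter paper was applied to the exposed abdominal aorta between two sutures for 10 min. The clot matured 15 min, sutures were tightened, and thrombus wet and dry weights recorded.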

[18] = Thromboplastin-induced venous thrombosis model in rats; assay type: in vivo; conditions: 250 μg per rat

T3 sequence (P03951 388-625 limits assumed): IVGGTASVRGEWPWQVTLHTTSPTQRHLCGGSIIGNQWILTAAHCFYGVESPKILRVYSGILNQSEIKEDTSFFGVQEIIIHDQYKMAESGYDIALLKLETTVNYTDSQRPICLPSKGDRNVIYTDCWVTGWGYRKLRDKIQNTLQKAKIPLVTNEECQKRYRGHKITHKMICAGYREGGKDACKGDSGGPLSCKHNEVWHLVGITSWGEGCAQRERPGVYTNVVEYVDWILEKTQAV
T3 sequence (P03951 19-387 limits assumed): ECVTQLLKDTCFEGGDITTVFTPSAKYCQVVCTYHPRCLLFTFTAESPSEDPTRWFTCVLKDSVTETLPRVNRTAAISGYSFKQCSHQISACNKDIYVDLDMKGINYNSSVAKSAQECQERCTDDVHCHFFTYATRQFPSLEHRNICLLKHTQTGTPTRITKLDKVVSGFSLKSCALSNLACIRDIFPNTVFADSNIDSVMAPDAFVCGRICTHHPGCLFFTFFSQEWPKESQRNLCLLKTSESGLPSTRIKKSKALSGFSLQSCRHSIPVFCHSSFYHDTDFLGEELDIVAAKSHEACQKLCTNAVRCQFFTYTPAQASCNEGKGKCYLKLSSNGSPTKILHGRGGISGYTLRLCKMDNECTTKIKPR
T2 sequence (P03951 388-625 limits assumed): as the sequence (P03951 388-625 limits assumed) above
T2 sequence (P03951 19-387 limits assumed): as the sequence (P03951 19-387 limits assumed) above
Sequence of SCI–FXIa complex (P03951 388-625 limits assumed): as the sequence (P03951 388-625 limits assumed) above
Sequence of SCI–FXIa complex (P03951 19-387 limits assumed): as the sequence (P03951 19-387 limits assumed) above
Sequence of rFXIa-FLABS2 (P03951 388-625 K547A/R548A/R550A limits assumed): as the sequence (P03951 388-625 limits assumed) above, with K160A, R161A, R163A counted along it
Sequence of rFXIa-FLABS2 (P03951 19-387 limits assumed): as the sequence (P03951 19-387 limits assumed) above
Sequence of rFXIa-FLABS1 (P03951 388-625 limits assumed): as the sequence (P03951 388-625 limits assumed) above
Sequence of human, wild-type, full-length FXIa (P03951 388-625 limits assumed): as above
Sequence of human, wild-type, full-length FXIa (P03951 19-387 limits assumed): as the sequence (P03951 19-387 limits assumed) above
Sequence of Plasmin (P00747 581-810 limits assumed): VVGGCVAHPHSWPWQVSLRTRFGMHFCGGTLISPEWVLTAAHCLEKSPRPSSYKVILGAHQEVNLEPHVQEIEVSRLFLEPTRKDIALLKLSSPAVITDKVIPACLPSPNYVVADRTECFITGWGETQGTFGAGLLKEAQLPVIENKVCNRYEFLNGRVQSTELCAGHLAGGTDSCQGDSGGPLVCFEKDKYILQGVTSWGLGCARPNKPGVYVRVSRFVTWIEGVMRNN
Sequence of Plasmin (P00747 97-580 partner limits assumed): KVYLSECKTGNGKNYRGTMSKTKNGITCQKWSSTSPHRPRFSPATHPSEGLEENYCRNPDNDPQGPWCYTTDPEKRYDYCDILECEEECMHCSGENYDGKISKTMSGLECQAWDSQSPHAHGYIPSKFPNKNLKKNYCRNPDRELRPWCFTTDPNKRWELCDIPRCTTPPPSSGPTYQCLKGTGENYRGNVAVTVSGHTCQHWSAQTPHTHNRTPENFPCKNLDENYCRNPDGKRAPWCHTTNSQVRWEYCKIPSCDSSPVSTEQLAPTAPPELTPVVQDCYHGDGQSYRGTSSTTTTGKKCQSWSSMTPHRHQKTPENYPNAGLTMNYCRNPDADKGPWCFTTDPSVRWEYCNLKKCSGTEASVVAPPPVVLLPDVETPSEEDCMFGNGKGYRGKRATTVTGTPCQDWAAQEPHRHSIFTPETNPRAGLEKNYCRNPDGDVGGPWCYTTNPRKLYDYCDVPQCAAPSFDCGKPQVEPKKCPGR
Sequence of rFXIa-FLWT (P03951 388-625 limits assumed): as the sequence (P03951 388-625 limits assumed) above
Sequence of rFXIa-FLWT (P03951 19-387 limits assumed): as the sequence (P03951 19-387 limits assumed) above
Sequence of FXIIa (P00748 373-615 limits assumed): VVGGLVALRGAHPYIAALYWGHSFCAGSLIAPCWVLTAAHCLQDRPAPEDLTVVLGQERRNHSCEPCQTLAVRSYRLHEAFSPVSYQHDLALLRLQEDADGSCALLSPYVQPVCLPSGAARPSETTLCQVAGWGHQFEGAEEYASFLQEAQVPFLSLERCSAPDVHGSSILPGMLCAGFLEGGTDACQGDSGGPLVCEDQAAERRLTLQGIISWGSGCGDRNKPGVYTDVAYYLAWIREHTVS

## O=S(=O)(O)OC[C@H]1O[C@@](COS(=O)(=O)O)(O[C@H]2O[C@H](COS(=O)(=O)O)[C@@H](OS(=O)(=O)O)[C@H](OS(=O)(=O)O)[C@H]2OS(=O)(=O)O)[C@@H](OS(=O)(=O)O)[C@@H]1OS(=O)(=O)O [SOS, sucrose octasulfate]
SCI–FXIa complex
  restoration potency (EC50): 750 µg/mL
  restoration yield (ΔY) of FXIa activity: ~ 39%

## polybrene
SCI–FXIa complex
  restoration potency (EC50): 0.4 µg/mL
  restoration yield (ΔY) of FXIa activity: ~ 88%

## protamine sulfate
SCI–FXIa complex
  restoration potency (EC50): 14.0 µg/mL
  restoration yield (ΔY) of FXIa activity: ~ 69%

## sulfated chiro-inositol [SCI]
FXIIa
  IC50: > 50 µM
Human whole blood [1]
  effect on HAS parameters: reduced platelet contractile force and clot elastic modulus, whereas prolonged force onset time
Human plasma [2]
  concentration for 2-fold increase in APTT: 32.2 µM
Plasmin
  IC50: > 40 µM
rFXIa-FLABS2
  reduction in efficacy relative to rFXIa-FLWT: ~ 20%
  weaker inhibition relative to rFXIa-FLWT: ~ 5 fold
rFXIa-FLABS2; full length FXIa missing catalytic domain's HBS
  IC50: 20.7 ± 3.6 µM
Plasma Kallikrein
  IC50: > 65 µM
SCI–FXIa complex; protamine as antidote
  reversibility with protamine: > 50%
Maximum tolerated dose; 25 mg/animal, no bleeding or cellular toxicity
  highest dose studied relative to effective dose: > 100 fold
Maximum tolerated dose; rats, 5, 10 and 25 mg per animal IV, n=3/group, 7 days observation
  tolerability (mobility, weight loss, bleeding): well tolerated
rFXIa-FLABS1
  potency relative to rFXIa-FLWT: essentially identical
rFXIa-FLABS1; full length FXIa missing A3 domain's HBS
  IC50: 3 ± 0.2 µM
FXIIIa
  IC50: > 90 µM
Thrombin [3]
  inhibition of thrombin with S-2366: essentially no inhibition
Human whole blood [4]
  effect on TEG parameters: increase time to initial fibrin formation, while decrease all other parameters
DEGR-FXIa [5]
  dansyl fluorescence of SCI–DEGR-FXIa complex on acrylamide addition: remained invariant
rFXIa-FLWT
  IC50: 4.2 ± 0.6 µM
FXa
  IC50: > 40 µM
[6]
  cellular toxicity (cell death): No significant adverse effect
FXIa [7]
  inhibition of FXIa cleavage of FIX to FIXa: dose-dependently inhibited
FXIa [8]; intrinsic fluorescence, pH 7.4, 37 °C
  Kd: 0.063 ± 0.011 µM
FXIa [8]; pH 7.4, 37 °C
  saturating increase in intrinsic fluorescence: 133%
FXIa [8]; spectrofluorometric titration
  stoichiometry of SCI binding to dimeric FXIa: 1.83±0.08
FXIa [9]
  increase of IC50 of FXIa inhibition with UFH: ~ 6 fold
Thrombin [10]
  IC50: > 40 µM
Rat plasma
  effect on APTT of rat plasma: preferentially enhance APTT
[11]
  effect on APTT of serpin-deficient plasma: preferentially prolonged the APTT
Mouse tail bleeding
  blood loss and bleeding time: much lower than that induced by enoxaparin
Human plasma [12]
  impact on the PT: minimal
DEGR-FXIa [13]
  increase in dansyl fluorescence: 152%
DEGR-FXIa [13]; read-out: affinity (KD), dansyl fluorescence
  Kd: 0.025 µM
FXIa [14]; FXIa inhibition
  potency relative to SPGG (better): ~ 2 fold and 2 fold
FXIa [14]; S-2366, pH 7.4, 37 °C
  efficacy of FXIa inhibition: 100%
FXIa [14]; full length, wild type, purified human FXIa, S-2366, pH 7.4, 37 °C
  IC50: 0.28 ± 0.01 µM
FXIa [14]; read-out: potency of FXIa inhibition
  IC50: 0.28 µM and ~0.28 µM
[15]
  decrease of VMAX: ~ 4 fold
[15]; decreased from 52.1
  VMAX in the presence of SCI: 14.2 mAU/min
Rat tail bleeding; 250 μg/rat IV, n=15, PBS 147±29 mg
  blood loss: 119 ± 41 mg
Rat tail bleeding; 250 μg/rat, PBS 13±4
  tail bleeding time: 14 ± 4 min
plasma
  effect on plasma clotting times with FXI neutralizing antibody: did not significantly impact plasma clotting times
FVIIa/TF
  IC50: > 50 µM
Trypsin
  IC50: > 50 µM
FXIa [16]
  inhibition of FXIa with Spectrozyme TH: potent inhibition
FIXa
  IC50: > 65 µM
Chymotrypsin
  IC50: > 40 µM
[17]; 250 μg per rat
  wet weight of thrombus lower than negative control (PBS): ~ 33%
[17]; 250 μg per rat, n=14, PBS 43.35±2.63 mg
  wet weight of thrombus: 28.85 ± 2.12 mg
[17]; 500 or 2000 μg/animal
  decrease of average dry thrombus weight vs PBS: 55–63%
  decrease of average wet thrombus weight vs PBS: 53–55%
[18]
  reduction of average dry weight of thrombus: 48%
  wet weight of thrombus less than PBS group: ~ 42%
[18]; n=13, PBS 38.61±3.56 mg
  wet weight of thrombus: 22.46 ± 1.14 mg

Source: publication PMC6893084 (Journal of thrombosis and haemostasis : JTH, 2019)
